An excerpt weighted towards active compounds, which were near 2.9% of everything screened.
SENP7 block = inhibitors of human SENP7 protease | recombinant SENP7, Z-RLRGG-aminoluciferin luminescence, 40 min | inhibition, % at 5 µM | actives 1.5% (n = 330,000) | AID 434973;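 active = inhibition above about 50% at the single test dose, limit read from the data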;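 also: plate controls were DMSO with enzyme for no effect and no enzyme buffer wells for full effect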
SENP8 block-1 = inhibitors of human SENP8 protease; recombinant SENP8, Nedd8 substrate fluorescence; inhibition, % at 20 µM; actives 0.64% (n = 360,000); in the data active = inhibition mostly above about 40%, no sharp cut-off; inactive = mostly below about 27%
Target sequence (Q96LD8 whole entry, looked up): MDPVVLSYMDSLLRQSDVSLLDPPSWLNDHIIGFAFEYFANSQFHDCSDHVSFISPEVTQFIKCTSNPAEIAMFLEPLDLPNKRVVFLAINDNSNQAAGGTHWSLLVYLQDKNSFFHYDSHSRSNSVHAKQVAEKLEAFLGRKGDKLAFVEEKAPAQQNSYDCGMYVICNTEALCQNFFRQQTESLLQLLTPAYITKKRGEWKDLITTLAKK
SENP6 block = blocks the human protease SENP6; Q9GZR1; Recombinant SENP6 catalytic domain, aminoluciferin luminescence; inhibition, % at 10 µM; actives 1.8% (n = 330,000);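 active = inhibition above about 50% at the single tested dose, limit read from the data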;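 also: plate controls were DMSO wells with enzyme for no effect and DMSO wells lacking enzyme for full effect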
Target sequence (Q9GZR1 628-1112 limits assumed): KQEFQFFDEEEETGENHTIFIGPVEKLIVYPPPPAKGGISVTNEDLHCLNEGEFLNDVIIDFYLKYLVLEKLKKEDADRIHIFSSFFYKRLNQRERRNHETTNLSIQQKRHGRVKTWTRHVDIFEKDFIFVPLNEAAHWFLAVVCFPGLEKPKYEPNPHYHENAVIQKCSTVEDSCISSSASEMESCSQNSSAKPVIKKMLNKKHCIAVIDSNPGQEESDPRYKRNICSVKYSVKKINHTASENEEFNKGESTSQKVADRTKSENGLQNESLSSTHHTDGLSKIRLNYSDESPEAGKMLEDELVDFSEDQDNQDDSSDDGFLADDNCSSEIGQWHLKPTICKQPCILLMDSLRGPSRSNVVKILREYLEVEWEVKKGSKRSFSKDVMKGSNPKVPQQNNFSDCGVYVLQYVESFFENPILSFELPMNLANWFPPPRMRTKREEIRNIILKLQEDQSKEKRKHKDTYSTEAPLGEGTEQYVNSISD
SENP8 block-2 = blocks the human protease SENP8; actives 1.2% (n = 330,000); purified SENP8, Z-RLRGG-aminoluciferin cleavage, luminescence; inhibition, % at 10 µM; AID 2540; in the data active = inhibition above about 50%
HSP90 refold inh = inhibitors of HSP90 luciferase refolding in rabbit reticulocyte lysate | luciferase refolding luminescence, 3 h | inhibition, % at 5.6 µM | actives 0.91% (n = 290,000);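 active = inhibition above the screen-wide mean plus 3 SD, computed separately per campaign, cut at about 16% in these data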;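 also: 0% = DMSO wells and 100% = 60 µM geldanamycin wells; inhibitors lower the luminescence because luciferase stays unfolded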
SENP1 FRET inh = SENP1 (human) catalytic domain inhibition | recombinant SENP1 catalytic domain, CyPet-SUMO1-YPet FRET cleavage | inhibition, % at 10 µM | actives 0.21% (n = 360,000) | AID 624204;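 active = inhibition at least 30% at 10 µM, raw YFP signal under a set limit, fluorescence ratio 0.5 to 1.5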;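 also: 0% = enzyme with DMSO and 100% = no enzyme wells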
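Assay system: hSENP1 catalytic domain, recombinant. Amount: SENP1 enzyme, 20 pM final. Schedule: 50 min reaction, RT, dark. Technique: FRET, CFP and YFP emission. Control set: no-enzyme wells low, DMSO-plus-enzyme wells high control.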
SENP8 conf = SENP8 (human) inhibition, single concentration confirmation. actives 15% (n = 1,400). purified SENP8, Nedd8-AMC/pro-Nedd8 cleavage fluorescence, 30 min. inhibition, % at 25 µM. shares compounds with SENP8 block-1. AID 624319; in the data active = inhibition mostly above about 39%, no sharp cut-off; inactive = mostly below about 34%
* marks the source's active call; other numbers are inactive results; . = no result shown; ! = a repeat was not active.

SMILES	SENP7 block	SENP8 block-1	SENP6 block	SENP8 block-2	HSP90 refold inh	SENP1 FRET inh	SENP8 conf
COc1ccc(N/C=C/c2nc(SC)nnc2C)cc1	-1.9	35.6*	-10.5	-6.3	2.6	-21.8	36.4
CCc1nc2ccccc2c(C(=O)OCC(=O)Nc2cccc(S(=O)(=O)N3CCOCC3)c2)c1C	-1.1	7.3	-1.6	1.9	0.2	0.7	.
CNc1ncnc(Sc2ccc(Cl)cc2)c1[N+](=O)[O-]	-0.1	41.6*	-2.6	7.5	5.7	0.8	4.0
COc1cc(CN2CCc3ccccc3C2)cc([N+](=O)[O-])c1O	1.4	14.0	3.6	-0.9	2.1	2.0	.
S=C(Nc1cccc(Cl)c1)Nc1cccc2cnccc12	.	-204.4	.	.	5.1	-25.5	.
CCOC(=O)[C@]12CCC=C1N(Cc1ccccc1)C(=O)[C@H](CC(=O)NCCCN1CCCC1=O)C2	.	19.2	.	.	.	-1.3	.
O=C(CNc1ccc2c(c1)OCO2)N/N=C\c1cn(Cc2ccccc2)c2ccccc12	11.8	43.5*	-5.3	0.2	6.0	7.8	3.3
CS(=O)(=O)c1ccccc1-c1nc(-c2cccc(Cl)c2)no1	-1.2	8.7	-21.6	-3.1	-1.5	10.6	.
COc1ccccc1CNC(=O)[C@H](C)N1C(=O)N2CCc3c([nH]c4ccccc34)[C@@]2(C)C1=O	-0.1	42.8*	-1.6	7.5	-1.3	3.0	14.0
CCOC(=O)c1sc(C)c2c(=O)n(CC(=O)c3ccc(Br)cc3)nnc12	3.6	40.5*	-8.9	-6.4	-3.1	0.4	17.9
O=C(NCCCN1CCN(c2ccccc2F)CC1)Nc1ccccc1[N+](=O)[O-]	7.7	43.5*	8.8	-9.2	1.8	1.4	19.4
CC(C)(C)c1ccc(OCCC(=O)Nc2cccc(S(=O)(=O)N3CCCCC3)c2)cc1	-2.9	-2.9	-3.8	-6.7	3.8	-2.8	.
Cc1ccc(NC(=S)N/N=C/c2ccc(OCCC(C)C)cc2)c(C)c1	-7.6	41.2*	-13.1	-10.3	3.9	-1.1	18.4
Nc1scc2c(C(=O)O)nn(-c3ccccc3)c(=O)c12	5.5	40.2*	-17.5	11.6	.	-2.5	20.4
Cc1ccc(NNC(=O)Nc2ccc(Cl)cc2)nn1	5.0	48.2*	-0.8	-6.3	-1.7	1.7	1.8
Cc1nc2ccccc2n1CC(O)COCC1CC=CCC1 (stereo not given)	-2.0	43.0*	-1.5	-2.8	-4.2	0.7	-4.8
O=[N+]([O-])c1ccc(-[n+]2nc(-c3ccccc3)nn2-c2ccccc2)cc1	10.1	49.9*	-1.3	12.9	0.9	1.7	45.3*
O=C(CCS(=O)(=O)c1cccc2nonc12)NCCc1ccccc1	11.0	41.4*	8.4	0.6	0.3	1.6	12.1
CC(=O)N(O)CCCCCNC(=O)CCC(=O)N(O)CCCCCNC(=O)CCC(=O)N(O)CCCCCN	3.8	49.6*!	-2.3	1.1	-0.2	1.9	18.6
CS(=O)(=O)c1ccc(NC(=O)CCCc2nc3ccccc3c(=O)[nH]2)cc1	-9.0	53.9*	2.7	-6.4	.	-0.8	19.2
CC1CCc2c(sc3ncn(CCO)c(=O)c23)C1 (stereo not given)	1.4	1.4	14.8	-3.1	1.9	4.0	.
CCOC(=O)C1=NN(C(=O)c2ccc(OC)cc2)C(O)(c2ccc(Cl)cc2)C1 (stereo not given)	-8.9	13.2	-4.7	-3.4	1.6	19.8	.
FC(F)(F)c1ccc(-c2cccc3c2C2CC3CCN2C(=S)NCCc2ccccc2)cc1 (stereo not given)	.	5.7	.	.	.	-0.5	.
O=C(c1ccc(N2CCOCC2)c([N+](=O)[O-])c1)N1CCN(c2ccccc2)CC1	.	17.6	.	.	.	0.0	.
Cc1ccc(C2=N/C(=C\c3cccs3)C(=O)N2Nc2ccccc2)cc1	-3.7	41.5*	-0.6	3.8	2.6	-22.5	31.3
SMILES	SENP7 block	SENP8 block-1	SENP6 block	SENP8 block-2	HSP90 refold inh	SENP1 FRET inh	SENP8 conf
COc1ccc(-c2nc(C#N)c(NCc3ccc(C)cc3)o2)cc1OC	0.1	-472.8	-23.8	-3.3	-4.2	0.0	.
O=C1c2c(O)cc(O)cc2O[C@H](c2ccc(O)cc2)[C@H]1O	1.4	61.7*	-12.6	-15.9	.	1.4	20.8
CCC(C(=O)NCCCN(CC)Cc1ccccc1)n1nc(C)c2sc3ccccc3c2c1=O (stereo not given)	9.2	-1.9	-7.9	-12.7	-2.5	0.1	.
COC(=O)c1ccc(OCC(=O)c2ccc(O)cc2O)cc1	21.1	3.6	24.5	6.6	10.5	0.3	.
S=C(Nc1cccc(Cl)c1)N(CCCN1CCCC1)Cc1cccn1Cc1ccc(Cl)cc1	1.9	40.3*	-7.9	-0.6	1.9	-1.2	29.2
O=C(NC1CCCC1)C(c1cccs1)N(Cc1ccco1)C(=O)c1csnn1 (stereo not given)	5.6	40.5*	-10.1	5.5	0.6	0.8	4.3
O=S(=O)(c1ccccc1)N(CC(O)CN1CCCC1)c1ccccc1 (stereo not given)	7.7	13.0	-17.5	-2.4	3.1	-2.3	.
C/C(=N\NC(=O)COc1ccc([N+](=O)[O-])cc1)c1ccco1	-3.1	5.7	0.2	6.1	.	2.0	.
Cn1ncc(Cl)c1C(=O)NC(=S)Nc1sc2c(c1C#N)CCCCC2	-4.9	20.6	13.4	-14.4	3.0	-3.9	.
O=C(O)CCCCCCCCCCCc1ccccc1	-1.7	55.6*	33.7	41.5	-0.6	-0.9	2.9
Cn1c(/C(C#N)=C(\O)c2ccc(Cl)s2)nc2ccccc21	10.5	0.0	-24.1	-10.7	-2.6	-55.4	.
Cc1ccc(N/C=C/c2onc(C)c2[N+](=O)[O-])cc1	77.8*	53.5*	59.6*	28.6	-10.2	-34.9	14.4
CC(=O)NC(C)(c1ccccc1)c1nc(-c2cc(F)cc(F)c2)cs1 (stereo not given)	.	17.3	.	.	.	1.3	.
COc1ccccc1NC(=O)c1cn(C)c(=O)c2cc(OC)c(OC)cc12	-10.1	41.5*	-8.8	-6.6	1.4	0.6	63.3*
Cc1cccc(NC(=O)/C(C#N)=C/c2ccc(Cl)cc2)n1	-2.8	7.3	5.1	-3.4	-3.2	-2.6	.
Cc1cccc(NC(=O)/C(C#N)=C/c2cccc([N+](=O)[O-])c2)n1	-2.3	2.9	-28.1	-8.4	-1.7	3.5	.
COc1ccc(-c2csc(NC(=S)NC(=O)/C=C/c3ccco3)n2)cc1Br	-3.0	43.4*	-12.8	-5.2	4.7	-1.6	16.5
C/C(=N\NC(=S)NCc1ccccc1)c1ccc(C)o1	-7.9	19.6	8.1	4.8	0.4	-0.8	.
CC1=NN(c2ccc(Cl)cc2)C(=O)C1	10.5	14.5	11.1	-5.7	4.3	0.0	.
COc1ccc(CN2CCN(CCCc3ccccc3)C(CCO)C2)cc1OC (stereo not given)	10.9	-1.2	5.1	-1.6	0.9	-1.9	.
O=[N+]([O-])c1ccc(C2Oc3ccccc3C3CC(c4ccccc4)=NN32)s1 (stereo not given)	.	.	.	.	-0.8	.	.
CCN(CC(=O)NC(C)(C)C)Cc1nc2c(Br)cc(Br)cc2c(=O)[nH]1	-3.6	41.4*	2.4	-9.6	-4.6	-10.1	25.0

Screening data deposited in PubChem by several laboratories.
